Laboratory results reported in ChEMBL document CHEMBL3751780, “Rational design, synthesis and in vitro evaluation of allylidene hydrazinecarboximidamide derivatives as BACE-1 inhibitors” (Bioorg Med Chem Lett, 2016).
pIC50: −log10 of the molar value. The source made the active and inactive calls. The rule behind the calls is not given here.

Test system: not listed separately
Assay: Cytotoxicity against human […] cells at 10 uM after 24 hrs by MTT assay
Assay type: cell-based

SMILES | Activity
N=C(N)N/N=C(/C=C/c1ccccc1)c1cccc(O)c1 | Non-toxic
CN(C)c1ccc(/C=C/C(=N/NC(=N)N)c2ccccc2)cc1 | Non-toxic
COc1ccc(/C=C/C(=N/NC(=N)N)c2cccc([N+](=O)[O-])c2)cc1OC | Non-toxic
N=C(N)N/N=C(/C=C/c1ccccc1)c1ccc(Cl)cc1 | Non-toxic
N=C(N)N/N=C(/C=C/c1ccccc1)c1ccc([N+](=O)[O-])cc1 | Non-toxic
COc1ccc(/C=C/C(=N/NC(=N)N)c2ccc([N+](=O)[O-])cc2)cc1OC | Non-toxic
N=C(N)N/N=C(/C=C/c1cccc([N+](=O)[O-])c1)c1ccc(Cl)cc1Cl | Non-toxic
N=C(N)N/N=C(/C=C/c1cccc([N+](=O)[O-])c1)c1ccccc1 | Non-toxic
COc1ccc(OC)c(/C=C/C(=N/NC(=N)N)c2cccc(Br)c2)c1 | Non-toxic
CN(C)c1ccc(/C=C/C(=N/NC(=N)N)c2ccc([N+](=O)[O-])cc2)cc1 | Non-toxic
COc1ccc(/C=C/C(=N/NC(=N)N)c2ccccc2)cc1OC | Non-toxic
Cc1ccc(C(/C=C/c2ccc(N(C)C)cc2)=N\NC(=N)N)cc1 | Non-toxic
COc1ccc(C(/C=C/c2cccc([N+](=O)[O-])c2)=N\NC(=N)N)cc1 | Non-toxic
N=C(N)N/N=C(/C=C/c1cccc([N+](=O)[O-])c1)c1cccc(Br)c1 | Non-toxic
COc1ccc(/C=C/C(=N/NC(=N)N)c2ccc(Cl)cc2Cl)cc1OC | Non-toxic
CN(C)c1ccc(/C=C/C(=N/NC(=N)N)c2cccc([N+](=O)[O-])c2)cc1 | Non-toxic
N=C(N)N/N=C(/C=C/c1cccc([N+](=O)[O-])c1)c1ccc([N+](=O)[O-])cc1 | Non-toxic
COc1ccc(/C=C/C(=N/NC(=N)N)c2cccc(Br)c2)cc1OC | Non-toxic
COc1ccc(OC)c(/C=C/C(=N/NC(=N)N)c2ccccc2)c1 | Non-toxic
N=C(N)N/N=C(/C=C/c1ccccc1)c1ccccc1 | Non-toxic
COc1ccc(C(/C=C/c2cc(OC)ccc2OC)=N\NC(=N)N)cc1 | Non-toxic
COc1ccc(/C=C/C(=N/NC(=N)N)c2ccc(Cl)cc2)cc1OC | Non-toxic
N=C(N)N/N=C(/C=C/c1ccccc1)c1cccc([N+](=O)[O-])c1 | Non-toxic

Molecular target: T1, Beta-secretase 1 (Homo sapiens, UniProt P56817)
Assay: Inhibition of human BACE1 (1 to 460 residues) using APP-based peptide as substrate incubated for 60 mins by FRET analysis

T1 sequence (P56817 whole entry, the tested form may be a part): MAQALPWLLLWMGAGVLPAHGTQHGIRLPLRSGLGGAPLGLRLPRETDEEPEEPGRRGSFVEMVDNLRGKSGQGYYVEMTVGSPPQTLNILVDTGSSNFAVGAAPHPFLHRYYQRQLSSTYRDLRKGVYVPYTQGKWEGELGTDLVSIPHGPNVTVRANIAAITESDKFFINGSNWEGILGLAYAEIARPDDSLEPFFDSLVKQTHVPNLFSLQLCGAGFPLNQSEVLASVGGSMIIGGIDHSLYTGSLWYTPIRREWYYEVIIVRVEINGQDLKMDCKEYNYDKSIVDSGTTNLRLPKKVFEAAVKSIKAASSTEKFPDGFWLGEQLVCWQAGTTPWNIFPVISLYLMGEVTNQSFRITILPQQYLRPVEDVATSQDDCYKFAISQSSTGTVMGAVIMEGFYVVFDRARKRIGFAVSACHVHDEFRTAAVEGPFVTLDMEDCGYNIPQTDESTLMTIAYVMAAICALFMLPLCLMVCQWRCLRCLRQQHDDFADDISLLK

pIC50 | SMILES
5.19 | COc1ccc(/C=C/C(=N/NC(=N)N)c2ccc(Cl)cc2)cc1OC

Molecular target: T1, Beta-secretase 1
Assay: Inhibition of human BACE1 (1 to 460 residues) using APP-based peptide as substrate at 10 uM incubated for 60 mins by FRET analysis
How it was run: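 Measured by FRET. Test compounds were screened at one fixed concentration and reported as percent inhibition, given as mean ± SD of triplicate experiments performed independently.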

inhibition | SMILES
inactive | CN(C)c1ccc(/C=C/C(=N/NC(=N)N)c2ccccc2)cc1
45.8% | COc1ccc(/C=C/C(=N/NC(=N)N)c2cccc([N+](=O)[O-])c2)cc1OC
18% | N=C(N)N/N=C(/C=C/c1ccccc1)c1ccc(Cl)cc1
13.5% | N=C(N)N/N=C(/C=C/c1ccccc1)c1ccc([N+](=O)[O-])cc1
61.2% | COc1ccc(/C=C/C(=N/NC(=N)N)c2ccc([N+](=O)[O-])cc2)cc1OC
5.4% | N=C(N)N/N=C(/C=C/c1cccc([N+](=O)[O-])c1)c1ccc(Cl)cc1Cl
47.9% | N=C(N)N/N=C(/C=C/c1cccc([N+](=O)[O-])c1)c1ccccc1
23.9% | COc1ccc(OC)c(/C=C/C(=N/NC(=N)N)c2cccc(Br)c2)c1
23.9% | CN(C)c1ccc(/C=C/C(=N/NC(=N)N)c2ccc([N+](=O)[O-])cc2)cc1
42.1% | COc1ccc(/C=C/C(=N/NC(=N)N)c2ccccc2)cc1OC
10.8% | Cc1ccc(C(/C=C/c2ccc(N(C)C)cc2)=N\NC(=N)N)cc1
11% | COc1ccc(C(/C=C/c2cccc([N+](=O)[O-])c2)=N\NC(=N)N)cc1
10.8% | N=C(N)N/N=C(/C=C/c1cccc([N+](=O)[O-])c1)c1cccc(Br)c1
21.8% | COc1ccc(/C=C/C(=N/NC(=N)N)c2ccc(Cl)cc2Cl)cc1OC
28% | CN(C)c1ccc(/C=C/C(=N/NC(=N)N)c2cccc([N+](=O)[O-])c2)cc1
62.1% | N=C(N)N/N=C(/C=C/c1cccc([N+](=O)[O-])c1)c1ccc([N+](=O)[O-])cc1
25.9% | COc1ccc(/C=C/C(=N/NC(=N)N)c2cccc(Br)c2)cc1OC
32.6% | COc1ccc(OC)c(/C=C/C(=N/NC(=N)N)c2ccccc2)c1
10.8% | N=C(N)N/N=C(/C=C/c1ccccc1)c1ccccc1
10.3% | COc1ccc(C(/C=C/c2cc(OC)ccc2OC)=N\NC(=N)N)cc1
78.2% | COc1ccc(/C=C/C(=N/NC(=N)N)c2ccc(Cl)cc2)cc1OC
23.4% | N=C(N)N/N=C(/C=C/c1ccccc1)c1cccc([N+](=O)[O-])c1
